# Published values gathered from unrelated publications.
# Each line is one published result; the experiments were not run side by side.
# Target: Phosphorylase b kinase gamma catalytic chain, liver/testis isoform (PHKG2, Homo sapiens, UniProt P15735)
# One construct used (P15735 1-406): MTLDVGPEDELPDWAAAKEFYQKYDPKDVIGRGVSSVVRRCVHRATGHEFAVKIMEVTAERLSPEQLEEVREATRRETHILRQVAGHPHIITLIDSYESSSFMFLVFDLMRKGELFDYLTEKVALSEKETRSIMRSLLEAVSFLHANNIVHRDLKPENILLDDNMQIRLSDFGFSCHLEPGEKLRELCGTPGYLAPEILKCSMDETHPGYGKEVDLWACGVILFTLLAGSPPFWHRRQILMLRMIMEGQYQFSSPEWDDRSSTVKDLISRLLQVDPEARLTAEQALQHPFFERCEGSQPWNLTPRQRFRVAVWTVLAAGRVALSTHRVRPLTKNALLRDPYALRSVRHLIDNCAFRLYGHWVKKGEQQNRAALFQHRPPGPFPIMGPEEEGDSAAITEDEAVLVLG
SMILES,assay,test system,setting,measurement,result
CC(C)c1ccc(NC(=O)c2cccs2)c(-c2nc3ccccc3[nH]c2=O)c1,"enzyme activity, inhibitor",,1 µM,activity vs control,96%
COc1cc2ncnc(Nc3ccc(Oc4ccccc4)c(C)c3C)c2cc1OC,"enzyme activity, inhibitor",,1 µM,inhibition,2%
Nc1ncnc2occ(-c3ccc(NC(=O)Nc4cc(C(F)(F)F)ccc4F)cc3)c12,"cell-free assay, inhibitor",,20 µM,remaining signal,53%
CCCS(=O)(=O)Nc1ccc(F)c(C(=O)c2c[nH]c3ncc(-c4ccc(Cl)cc4)cc23)c1F,"enzyme activity, inhibitor",,1 µM,inhibition,< 10%
CCc1ccccc1C(=O)Nc1n[nH]c2c(C)c(F)c(C3C(C#N)=C(C)N(C)C(C)=C3C#N)cc12,"cell-free assay, competition with immobilised ligand",,1 µM,remaining binding,81%
Cc1ccc(C(=O)Nc2ccc(CN3CCN(C)CC3)c(C(F)(F)F)c2)cc1C#Cc1cnc2cccnn12,"enzyme activity, inhibitor",,23.5 nM,remaining activity,100%
CNCc1ccccc1-c1csc([C@H](C)Nc2nc(C)nc3cc(OC)c(OC)cc23)c1,"cell-free assay, competition with immobilised ligand",,1 µM,remaining binding,100%
CCN(CC)c1ccc(C2=NNC(=O)CC2C)cc1[N+](=O)[O-] (stereo not shown),"enzyme activity, inhibitor",,10 µM,remaining activity,107%
CC(C)(C)c1nc(-c2cccc(NS(=O)(=O)c3c(F)cccc3F)c2F)c(-c2ccnc(N)n2)s1,"enzyme activity, inhibitor, radiometric",,1 µM,remaining activity,88%
CNc1cc(Oc2cc(C(=O)Nc3cc(N4CCN(C)CC4)cc(C(F)(F)F)c3)ccc2C)ncn1,"target engagement in cells, inhibitor, chemoproteomics",Huh-7,1 µM,inhibition,-18.1%
CCN(CC)CCNC(=O)c1c(C)[nH]c(/C=C2\C(=O)Nc3ccc(F)cc32)c1C,"enzyme activity, inhibitor",,10 µM,inhibition,101%
Nc1nc(Nc2ccc(S(N)(=O)=O)cc2)nn1C(=O)c1c(F)cccc1F,cell-free assay,,0.5 µM,remaining signal,102%
CCCCN(CCCC)C(=O)CN1C[C@H](c2cc(OC)c3c(c2)OCO3)[C@@H](C(=O)O)[C@@H]1CC(C)(C)CCC,"cell-free assay, competition with immobilised ligand",,1 µM,remaining binding,100%
O=C1Nc2ccc(Cl)cc2C1=Cc1cc(Cl)c(O)c(Cl)c1,cell-free assay,,0.5 µM,remaining signal,98.4%
O=C(Nc1cnn(-c2csc(C(=O)NC3COC3)c2)c1)Nc1ccccc1Cl,"enzyme activity, inhibitor",,5 µM,remaining activity,101%
CC(=O)N1CCC(c2ccc(C(=O)NC(=N)N)cc2C(F)(F)F)CC1,"cell-free assay, competition with immobilised ligand",,1 µM,remaining binding,100%
CC(C)(O)[C@H]1CC[C@H](Nc2ccc3ncc(-c4cccc(C(F)(F)F)c4)n3n2)CC1,"enzyme activity, inhibitor",,1 µM,remaining activity,99.4%
c1ccc(CNc2nc(N3CCOc4ccccc43)nc3c2CCCC3)cc1,"target engagement in cells, inhibitor, chemoproteomics",,20 mM,inhibition,-2.7%
Cc1ccc(Nc2nccc(N(C)c3ccc4c(C)n(C)nc4c3)n2)cc1S(N)(=O)=O,"enzyme activity, inhibitor",,0.3 µM,inhibition,-4%
COc1cc2c(Nc3ccc(Br)cc3F)ncnc2cc1OCC1CCN(C)CC1,cell-free assay,,0.5 µM,remaining signal,99.1%
NS(=O)(=O)c1cc(NC(=O)C2(c3ccccc3Cl)CC2)ccc1Oc1cccc(Cl)c1,"cell-free assay, competition with immobilised ligand",,1 µM,remaining binding,100%
Clc1ccc(Nc2nnc(Cc3ccncc3)c3ccccc23)cc1,cell-free assay,,0.5 µM,remaining signal,91.8%
O=C(Nc1cccnn1)N1CCC(=Cc2cccc(Oc3ccc(C(F)(F)F)cn3)c2)CC1,"cell-free assay, competition with immobilised ligand",,1 µM,remaining binding,88%
COc1cccc2c(NCc3ccccc3)nc(-n3c(N)nc4ccccc43)nc12,"target engagement in cells, inhibitor, chemoproteomics",,20 mM,inhibition,4.6%
O=C(Nc1cccnn1)N1CC(C/C=C/c2cncc(Oc3ccc(C(F)(F)F)cn3)n2)C1,"cell-free assay, competition with immobilised ligand",,1 µM,remaining binding,100%
COc1ccc(COc2ccc(Cc3cnc(N)nc3N)cc2OC)cc1,cell-free assay,,0.5 µM,remaining signal,106%
CCC(=O)N[C@@H]1CC[C@H](C(=O)N(C)c2ccc(-c3nc4ccccc4o3)cc2)C1,"cell-free assay, competition with immobilised ligand",,1 µM,remaining binding,100%
O=C(Nc1cnn(-c2csc(C(=O)NC3COC3)c2)c1)Nc1c(F)cccc1Cl,"enzyme activity, inhibitor",,5 µM,remaining activity,131%
